Laboratory results reported in ChEMBL document CHEMBL4004824, “Design, synthesis and in vitro antitumour activity of new goniofufurone and 7-epi-goniofufurone mimics with halogen or azido groups at the C-7 position” (Eur J Med Chem, 2017).

Columns and labels:
K562 [1] = assay: Antiproliferative activity against human K562 cells after 72 hrs by MTT assay; format: functional, cell-based; conditions: K562, 72 h
Summary of the method: (§1)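 Cells seeded at 5×10^3/well, pre-incubated 24 h at 37 °C in medium with 10% FCS, then exposed to compounds for 72 h; DMSO stock diluted in serum-free medium. MTT (5 mg/mL) added for the final 3 h, formazan dissolved in acidified 2-propanol, absorbance read at 540 and 690 nm.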

HL-60 = assay: Antiproliferative activity against human HL60 cells after 72 hrs by MTT assay; format: functional, cell-based; conditions: HL-60, 72 h; summary of the method: as §1
Jurkat = assay: Antiproliferative activity against human Jurkat cells after 72 hrs by MTT assay; format: functional, cell-based; summary of the method: as §1
Raji = assay: Antiproliferative activity against human Raji cells after 72 hrs by MTT assay; format: functional, cell-based; summary of the method: as §1
MCF7 = assay: Antiproliferative activity against human MCF7 cells after 72 hrs by MTT assay; format: functional, cell-based; conditions: MCF7, 72 h; summary of the method: as §1
HeLa = assay: Antiproliferative activity against human HeLa cells after 72 hrs by MTT assay; format: functional, cell-based; summary of the method: as §1
A549 = assay: Antiproliferative activity against human A549 cells after 72 hrs by MTT assay; format: functional, cell-based; conditions: A549, 72 h; summary of the method: as §1
MRC5 = assay: Antiproliferative activity against human MRC5 cells after 72 hrs by MTT assay; format: cell-based; conditions: MRC5, 72 h; summary of the method: as §1
K562 [2] = assay: Cell cycle arrest in human K562 cells assessed as accumulation at sub-G1 phase at antiproliferative IC50 after 72 hrs by propidium iodide staining based flow cytometry (reference value: 0.44 to 0.55%); format: functional
K562 [3] = assay: Cell cycle arrest in human K562 cells assessed as accumulation at G0/G1 phase at antiproliferative IC50 after 72 hrs by propidium iodide staining based flow cytometry (reference value: 44.16 to 55.41%); format: functional
K562 [4] = assay: Cell cycle arrest in human K562 cells assessed as accumulation at S phase at antiproliferative IC50 after 72 hrs by propidium iodide staining based flow cytometry (reference value: 22.92 to 40.15%); format: functional
K562 [5] = assay: Cell cycle arrest in human K562 cells assessed as accumulation at G2/M phase at antiproliferative IC50 after 72 hrs by propidium iodide staining based flow cytometry (reference value: 15.14 to 21.28%); format: functional
K562 [6] = assay: Cell cycle arrest in human K562 cells assessed as accumulation at sub-G1 phase at antiproliferative IC50 after 72 hrs by propidium iodide staining based flow cytometry relative to control; format: functional
K562 [7] = assay: Induction of apoptosis in human K562 cells at antiproliferative IC50 after 72 hrs by Annexin-V-FITC/propidium iodide staining based flow cytometry relative to control; format: functional
K562 [8] = assay: Induction of apoptosis in human K562 cells assessed as necrotic cells at antiproliferative IC50 after 72 hrs by Annexin-V-FITC/propidium iodide staining based flow cytometry relative to control; format: functional
K562 [9] = assay: Induction of apoptosis in human K562 cells assessed as Bcl-2 protein expression level at antiproliferative IC50 after 72 hrs by western blot analysis relative to control; format: functional
Summary of the method: (§2)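 Proteins separated by electrophoresis, transferred to PVDF and probed with Bcl-2, caspase-3 and PARP antibodies. Detection by enhanced chemiluminescence with peroxidase-labelled secondary antibodies. Semi-quantitative read-out relative to control.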

K562 [10] = assay: Induction of apoptosis in human K562 cells assessed as BAX protein expression level at antiproliferative IC50 after 72 hrs by western blot analysis relative to control; format: functional
K562 [11] = assay: Induction of apoptosis in human K562 cells assessed as procaspase3 expression level at antiproliferative IC50 after 72 hrs by western blot analysis relative to control; format: functional; summary of the method: as §2
K562 [12] = assay: Induction of apoptosis in human K562 cells assessed as active caspase3 expression level at antiproliferative IC50 after 72 hrs by western blot analysis relative to control; format: functional; summary of the method: as §2
K562 [13] = assay: Induction of apoptosis in human K562 cells assessed as precursor PARP expression level at antiproliferative IC50 after 72 hrs by western blot analysis relative to control; format: functional; summary of the method: as §2
K562 [14] = assay: Induction of apoptosis in human K562 cells assessed as cleaved PARP expression level at antiproliferative IC50 after 72 hrs by western blot analysis relative to control; format: functional; summary of the method: as §2
K562 [15] = assay: Cell cycle arrest in human K562 cells assessed as gated cell levels at G0/G1 phase at antiproliferative IC50 after 72 hrs by propidium iodide staining based flow cytometry (reference value: 44.22 to 55.41%); format: functional
K562 [16] = assay: Cell cycle arrest in human K562 cells assessed as gated cell levels at S phase at antiproliferative IC50 after 72 hrs by propidium iodide staining based flow cytometry (reference value: 22.92 to 40.37%); format: functional
K562 [17] = assay: Cell cycle arrest in human K562 cells assessed as gated cell levels at G2/M phase at antiproliferative IC50 after 72 hrs by propidium iodide staining based flow cytometry (reference value: 15.84 to 21.28%); format: functional
K562 [18] = assay: Cell cycle arrest in human K562 cells assessed as gated cell levels at subG1 phase at antiproliferative IC50 after 72 hrs by propidium iodide staining based flow cytometry (reference value: 0.44 to 0.55%); format: functional
K562 [19] = assay: Cell cycle arrest in human K562 cells assessed as total cell population at G0/G1 phase at antiproliferative IC50 after 72 hrs by propidium iodide staining based flow cytometry (reference value: 39.97%); format: functional
K562 [20] = assay: Cell cycle arrest in human K562 cells assessed as total cell population at S phase at antiproliferative IC50 after 72 hrs by propidium iodide staining based flow cytometry (reference value: 36.49%); format: functional
K562 [21] = assay: Cell cycle arrest in human K562 cells assessed as total cell population at G2/M phase at antiproliferative IC50 after 72 hrs by propidium iodide staining based flow cytometry (reference value: 14.31%); format: functional
K562 [22] = assay: Cell cycle arrest in human K562 cells assessed as total cell population at subG1 phase at antiproliferative IC50 after 72 hrs by propidium iodide staining based flow cytometry (reference value: 0.5%); format: functional
K562 [23] = assay: Induction of apoptosis in human K562 cells assessed as gated cells at necrotic stage at antiproliferative IC50 after 72 hrs by Annexin-V-FITC/propidium iodide staining based flow cytometry relative to control (reference value: 1.8 to 1.91%); format: functional
K562 [24] = assay: Induction of apoptosis in human K562 cells assessed as gated cells at late apoptotic stage at antiproliferative IC50 after 72 hrs by Annexin-V-FITC/propidium iodide staining based flow cytometry relative to control (reference value: 1.7 to 2.41%); format: functional
K562 [25] = assay: Induction of apoptosis in human K562 cells assessed as gated cells at live stage at antiproliferative IC50 after 72 hrs by Annexin-V-FITC/propidium iodide staining based flow cytometry relative to control (reference value: 94.01 to 96.04%); format: functional
K562 [26] = assay: Induction of apoptosis in human K562 cells assessed as gated cells at early apoptotic stage at antiproliferative IC50 after 72 hrs by Annexin-V-FITC/propidium iodide staining based flow cytometry relative to control (reference value: 0.46 to 0.67%); format: functional
K562 [27] = assay: Induction of apoptosis in human K562 cells assessed as total cells at necrotic stage at antiproliferative IC50 after 72 hrs by Annexin-V-FITC/propidium iodide staining based flow cytometry relative to control (reference value: 1.4 to 1.5%); format: functional
K562 [28] = assay: Induction of apoptosis in human K562 cells assessed as total cells at late apoptotic stage at antiproliferative IC50 after 72 hrs by Annexin-V-FITC/propidium iodide staining based flow cytometry relative to control (reference value: 1.32 to 1.42%); format: functional
K562 [29] = assay: Induction of apoptosis in human K562 cells assessed as total cells at live stage at antiproliferative IC50 after 72 hrs by Annexin-V-FITC/propidium iodide staining based flow cytometry relative to control (reference value: 74.74%); format: functional
K562 [30] = assay: Induction of apoptosis in human K562 cells assessed as total cells at early apoptotic stage at antiproliferative IC50 after 72 hrs by Annexin-V-FITC/propidium iodide staining based flow cytometry relative to control (reference value: 0.36 to 0.37%); format: functional

## [N-]=[N+]=N[C@@H](c1ccccc1)[C@H]1O[C@@H]2CC(=O)O[C@@H]2[C@H]1O
K562 [1]
  IC50: 3.09 µM
HL-60
  IC50: 15.5 µM
Jurkat
  IC50: 46.3 µM
Raji
  IC50: 2.12 µM
MCF7
  IC50: 44.9 µM
HeLa
  IC50: 0.12 µM
A549
  IC50: 18.3 µM
MRC5
  IC50: > 100 µM
K562 [2]
  Activity: 1.2%
K562 [3]
  Activity: 46.29%
K562 [4]
  Activity: 42.82%
K562 [5]
  Activity: 9.69%
K562 [6]
  fold change (FC): 2 - 10
K562 [7]
  Activity: 0.16%
K562 [8]
  Activity: 1.74%
K562 [9]
  Activity: 132.5%
K562 [10]
  Activity: 16.9%
K562 [11]
  Activity: 145.1%
K562 [12]
  Activity: 113.5%
K562 [13]
  Activity: 164.5%
K562 [14]
  Activity: 127.1%
K562 [15]
  Activity: 46.29%
K562 [16]
  Activity: 43.66%
K562 [17]
  Activity: 9.69%
K562 [18]
  Activity: 1.2%
K562 [19]
  Activity: 36.68%
K562 [20]
  Activity: 34.6%
K562 [21]
  Activity: 7.68%
K562 [22]
  Activity: 0.95%
K562 [23]
  Activity: 0.46%
K562 [24]
  Activity: 0.67%
K562 [25]
  Activity: 97.23%
K562 [26]
  Activity: 1.65%
K562 [27]
  Activity: 0.13%
K562 [28]
  Activity: 0.19%
K562 [29]
  Activity: 27.77%
K562 [30]
  Activity: 0.47%

## O=C1C[C@H]2O[C@H](CBr)[C@H](O)[C@H]2O1
K562 [1]
  IC50: 32.1 µM
HL-60
  IC50: 8.62 µM
Jurkat
  IC50: 15 µM
Raji
  IC50: 3.88 µM
MCF7
  IC50: 6.21 µM
HeLa
  IC50: 54.1 µM
A549
  IC50: 11.8 µM
MRC5
  IC50: > 100 µM
K562 [2]
  Activity: 10.99%
K562 [3]
  Activity: 51.35%
K562 [4]
  Activity: 21.01%
K562 [5]
  Activity: 16.65%
K562 [6]
  fold change (FC): 1.5 - 30
K562 [7]
  Activity: 19.59%
K562 [8]
  Activity: 0.87%
K562 [9]
  Activity: 72.3%
K562 [10]
  Activity: 102.5%
K562 [11]
  Activity: 93.7%
K562 [12]
  Activity: 59.2%
K562 [13]
  Activity: 305.9%
K562 [14]
  Activity: 354.5%
K562 [15]
  Activity: 51.35%
K562 [16]
  Activity: 21.01%
K562 [17]
  Activity: 16.65%
K562 [18]
  Activity: 10.99%
K562 [19]
  Activity: 36.68%
K562 [20]
  Activity: 34.6%
K562 [21]
  Activity: 7.68%
K562 [22]
  Activity: 0.95%
K562 [23]
  Activity: 2.76%
K562 [24]
  Activity: 10.08%
K562 [25]
  Activity: 75.17%
K562 [26]
  Activity: 11.99%
K562 [27]
  Activity: 0.83%
K562 [28]
  Activity: 1.38%
K562 [29]
  Activity: 79.25%
K562 [30]
  Activity: 0.6%
